Residues, ends and D or L forms follow the SMILES beside them.
Legend:
Plasminogen [1] = molecular target: T1, Plasminogen (Homo sapiens, UniProt P00747); assay: Inhibition of plasmin in human plasma assessed as reduction in tPA and thrombin-induced fibrinolysis at 400 nM by fibrin light scattering analysis relative to control; format: cell-free
In short: (§1)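 Pooled citrated human plasma with inhibitor in Tris-HCl pH 7.4, 150 mM NaCl, 30 mM CaCl2, plasma 1:5 final. Clotting and lysis started with tPA (1.5 nM) and thrombin (2.5 nM). Fibrin formation and lysis followed by light scattering at 405 nm over 1 h. Mean of three independent experiments, each with 12 technical replicates.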

Coagulation factor XII = molecular target: T2, Coagulation factor XII (Homo sapiens, UniProt P00748); assay: Inhibition of activated beta-factor 12 (unknown origin) using Ac-QRFR-pNA as substrate after 30 mins relative to untreated control
T2 sequence (P00748 whole entry): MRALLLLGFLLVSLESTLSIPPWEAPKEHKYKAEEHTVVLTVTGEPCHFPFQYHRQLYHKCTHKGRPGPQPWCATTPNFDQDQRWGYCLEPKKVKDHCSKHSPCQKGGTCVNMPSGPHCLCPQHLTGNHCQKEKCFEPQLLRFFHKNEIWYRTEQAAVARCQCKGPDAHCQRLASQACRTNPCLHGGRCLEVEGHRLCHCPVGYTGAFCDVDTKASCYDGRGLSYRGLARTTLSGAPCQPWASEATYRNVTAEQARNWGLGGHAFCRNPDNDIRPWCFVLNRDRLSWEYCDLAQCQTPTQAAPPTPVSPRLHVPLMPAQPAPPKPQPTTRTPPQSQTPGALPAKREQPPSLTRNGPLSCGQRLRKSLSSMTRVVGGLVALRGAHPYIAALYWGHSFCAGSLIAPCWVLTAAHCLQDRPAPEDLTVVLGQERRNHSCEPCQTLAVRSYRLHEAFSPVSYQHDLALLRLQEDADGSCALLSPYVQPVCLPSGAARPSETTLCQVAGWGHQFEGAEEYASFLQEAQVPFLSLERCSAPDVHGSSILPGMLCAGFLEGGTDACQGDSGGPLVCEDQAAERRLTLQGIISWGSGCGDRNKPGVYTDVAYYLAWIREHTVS

Plasma kallikrein = Plasma kallikrein (Homo sapiens, UniProt P03952); assay: Inhibition of plasma KLK (unknown origin) using Ac-NLTR-pNA as substrate after 30 mins relative to untreated control
Plasma kallikrein, sequence (P03952 20-390 limits assumed): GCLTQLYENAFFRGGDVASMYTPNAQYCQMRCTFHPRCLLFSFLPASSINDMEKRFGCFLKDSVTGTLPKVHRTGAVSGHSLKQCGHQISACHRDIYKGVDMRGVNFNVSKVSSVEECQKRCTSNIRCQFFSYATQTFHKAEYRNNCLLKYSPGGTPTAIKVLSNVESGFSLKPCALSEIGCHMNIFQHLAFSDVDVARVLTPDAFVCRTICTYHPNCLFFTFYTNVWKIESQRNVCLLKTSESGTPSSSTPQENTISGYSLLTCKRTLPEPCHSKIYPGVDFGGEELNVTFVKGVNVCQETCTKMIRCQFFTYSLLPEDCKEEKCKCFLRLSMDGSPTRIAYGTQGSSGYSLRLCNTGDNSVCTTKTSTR
Plasma kallikrein, sequence (P03952 391-638 limits assumed): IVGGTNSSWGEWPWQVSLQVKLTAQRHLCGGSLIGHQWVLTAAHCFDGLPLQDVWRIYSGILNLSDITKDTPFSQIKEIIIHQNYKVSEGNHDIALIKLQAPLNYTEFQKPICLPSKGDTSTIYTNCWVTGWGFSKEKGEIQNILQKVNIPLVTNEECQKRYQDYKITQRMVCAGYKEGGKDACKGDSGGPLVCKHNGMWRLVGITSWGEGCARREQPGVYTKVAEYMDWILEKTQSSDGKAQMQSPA

Plasminogen [2] = molecular target: T1, Plasminogen; assay: Inhibition of human plasmin assessed as association rate constant using Ac-RM(O2)YR-pNA as substrate after 30 mins
Homo sapiens [3] = species: Homo sapiens; assay: Selectivity index, ratio of IC50 for inhibition of plasma KLK (unknown origin) to IC50 for Inhibition of human plasmin
Plasminogen [4] = molecular target: T1, Plasminogen; assay: Inhibition of plasmin in human plasma assessed as reduction in tPA and thrombin-induced fibrinolysis at 200 nM by fibrin light scattering analysis relative to control; format: cell-free; in short: as §1
Homo sapiens [5] = species: Homo sapiens; assay: Selectivity index, ratio of IC50 for inhibition of activated beta-factor 11 (unknown origin) to IC50 for Inhibition of human plasmin
Homo sapiens [6] = species: Homo sapiens; assay: Selectivity index, ratio of IC50 for inhibition of tPA (unknown origin) to IC50 for Inhibition of human plasmin
Coagulation factor X = Coagulation factor X (Homo sapiens, UniProt P00742); assay: Inhibition of activated factor 10 (unknown origin) using Ac-QRSR-pNA as substrate after 30 mins relative to untreated control
Coagulation factor X, sequence (P00742 41-179 limits assumed): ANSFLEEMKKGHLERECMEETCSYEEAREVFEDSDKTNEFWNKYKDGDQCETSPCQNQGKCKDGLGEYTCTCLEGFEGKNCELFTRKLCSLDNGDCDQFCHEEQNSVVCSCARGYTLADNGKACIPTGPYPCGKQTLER
Coagulation factor X, sequence (P00742 235-488 limits assumed): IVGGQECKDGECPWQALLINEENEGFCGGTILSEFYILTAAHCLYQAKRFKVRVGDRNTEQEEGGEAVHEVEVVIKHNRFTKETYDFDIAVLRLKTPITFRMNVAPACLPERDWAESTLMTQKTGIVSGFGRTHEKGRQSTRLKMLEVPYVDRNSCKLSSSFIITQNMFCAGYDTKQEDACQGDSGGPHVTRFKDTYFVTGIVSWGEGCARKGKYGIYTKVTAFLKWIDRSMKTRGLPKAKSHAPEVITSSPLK

T1 sequence (P00747 97-580 limits assumed): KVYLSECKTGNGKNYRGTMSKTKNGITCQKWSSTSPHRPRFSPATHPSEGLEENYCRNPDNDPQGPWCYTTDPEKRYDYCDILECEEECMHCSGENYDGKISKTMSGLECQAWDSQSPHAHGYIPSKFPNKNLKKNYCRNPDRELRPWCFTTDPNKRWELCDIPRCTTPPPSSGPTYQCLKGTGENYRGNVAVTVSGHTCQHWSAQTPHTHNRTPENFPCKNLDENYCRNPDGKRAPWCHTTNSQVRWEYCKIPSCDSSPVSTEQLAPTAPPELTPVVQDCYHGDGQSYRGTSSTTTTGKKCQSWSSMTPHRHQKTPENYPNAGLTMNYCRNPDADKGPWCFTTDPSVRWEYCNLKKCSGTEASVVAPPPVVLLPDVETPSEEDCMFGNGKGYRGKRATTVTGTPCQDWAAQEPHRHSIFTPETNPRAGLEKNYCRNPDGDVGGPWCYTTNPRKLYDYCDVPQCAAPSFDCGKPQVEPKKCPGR
T1 sequence (P00747 581-810 limits assumed): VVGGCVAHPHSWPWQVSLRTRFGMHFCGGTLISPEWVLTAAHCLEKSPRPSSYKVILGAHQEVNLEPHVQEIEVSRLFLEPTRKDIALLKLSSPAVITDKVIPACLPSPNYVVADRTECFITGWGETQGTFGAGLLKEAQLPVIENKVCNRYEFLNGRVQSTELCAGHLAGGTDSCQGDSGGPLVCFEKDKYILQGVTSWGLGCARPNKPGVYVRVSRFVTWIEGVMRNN

inhibition (Plasminogen [1]): 100%
Ki (Coagulation factor XII): > 50 µM
Ki (Plasma kallikrein): > 50 µM
K (Plasminogen [2]): 1.9 ×10⁷ /M/s
Ratio IC50 (Homo sapiens [3]): > 1e+06
inhibition (Plasminogen [4]): 90%
Ratio IC50 (Homo sapiens [5]): > 1e+06
Ratio IC50 (Homo sapiens [6]): > 1e+06
Ki (Coagulation factor X): > 50 µM
SMILES: CC[C@H](C)[C@@H]1NC(=O)[C@@H]2CCCN2C(=O)[C@@H]2CCCN2C(=O)[C@H](CCCCN)NC(=O)[C@H](CO)NC(=O)[C@H](CCCCN)NC(=O)[C@H](Cc2ccc(O)cc2)NC(=O)[C@@H]2CSSC[C@H](NC1=O)C(=O)N[C@@H](Cc1ccccc1)C(=O)N1CCC[C@H]1C(=O)N[C@@H](CC(=O)O)C(=O)NCC(=O)N[C@@H](CCCNC(=N)N)C(=O)N2 (HELM PEPTIDE1{C.F.P.D.G.R.C.Y.K.S.K.P.P.I}$PEPTIDE1,PEPTIDE1,1:R3-7:R3|PEPTIDE1,PEPTIDE1,1:R1-14:R2$$$V2.0)

Reference: ChEMBL document CHEMBL4371033, “Highly Potent and Selective Plasmin Inhibitors Based on the Sunflower Trypsin Inhibitor-1 Scaffold Attenuate Fibrinolysis in Plasma” (J Med Chem, 2019)
